# Assay results collected from several papers.
# Each line is one published result; the experiments were not run side by side.
# Read-out: cell growth or viability
SMILES,cell line,method,time,IC50 [µM]
O=C(c1cc(-c2ccccc2O)on1)N1CCN(C(c2ccccc2)c2ccccc2)CC1,HEK293,,,> 10
C=CC(=O)Nc1cc(Nc2nc(N3CCc4sccc4C3)c3cccnc3n2)c(OC)cc1N1CCN(CCO)CC1,NCI-H1975,MTT,,0.906
Cn1nnc2c(C(N)=O)ncn2c1=O,T98G,resazurin,7 days,660
CC#CC(=O)N1CCC[C@H]1c1nc(-c2ccc(C(=O)Nc3ccccn3)cc2)c2c(N)nccn12,TMD8,CCK-8,72 h,0.014
C/C=C/COc1ccc(-c2c(C)[nH]c(C)c(Cl)c2=O)cc1,HEK293,,,> 10
CC[C@@H](C)[C@H](N)C(=O)N1Cc2ccccc2C1,SET-2,ATP luminescence,,0.09
C[C@H](O)C(=O)CCCCCCC(=O)Nc1cccc(-c2cn(-c3ccccc3)nn2)c1,HEK293,XTT,,15.9
Cc1[nH]c(C)c(-c2ccc(CCc3ccc(F)cc3F)cc2)c(=O)c1Br,HEK293,,,> 10
COc1cc(N(C)CCN(C)C)c(NC(=O)/C=C/C(C)C)cc1Nc1nc(N2CCc3sccc3C2)c2sccc2n1,NCI-H1975,MTT,,15.6
Cc1cc(=O)c(-c2ccc(Oc3cccc(OC(F)(F)F)c3)cc2)c(C)[nH]1,HEK293,,,> 10
O=C1Nc2ccccc2-c2cnc(NCc3c(F)ccc4c3CCO4)n3cnc1c23,KARPAS-422,CCK-8,7 days,0.0683
COc1ccc2oc(=O)cc(CSC(C)=O)c2c1,HEK293,MTT,36 h,> 20
CCC(=O)Nc1cc(Nc2nc(N3CCc4sccc4C3)c3cccnc3n2)c(OC)cc1N1CCN(CC)CC1,NCI-H1975,MTT,,0.198
COc1ccc2oc(=O)cc(CCl)c2c1,HEK293,MTT,36 h,> 20
c1cc(CN2CCN(c3ccncc3)CC2)cc(-c2ccc(-c3nc4ccccc4[nH]3)cc2)c1,HEK293,,,> 10
C=CC(=O)Nc1cc(Nc2nc(N3CCc4sccc4C3)c3cccnc3n2)c(OC)cc1N1CCSCC1,NCI-H1975,MTT,,0.312
COc1c(C)[nH]c(C)c(-c2ccc(Oc3cccc(C(F)(F)F)c3)cc2)c1=O,HEK293,,,> 10
O=c1ccc2ccc(O)c(CO)c2o1,HEK293,MTT,36 h,> 20
CCSC(=O)c1ncn2c(=O)n(C)nnc12,T98G,resazurin,7 days,327
COc1cc(N(C)CCN(C)C)c(NC(=O)/C=C/C(C)C)cc1Nc1nc(Nc2cnn(C)c2)c2sccc2n1,NCI-H1975,MTT,,0.297
C=CC(=O)Nc1cccc(Nc2nc(Nc3ccc(OCCOC)cc3)ncc2F)c1,CNE2Z,,,6.33
COc1cc(N(C)CCN(C)C)c(NC(=O)C=C(C)C)cc1Nc1nc(N2CCc3sccc3C2)c2sccc2n1,NCI-H1975,MTT,,9.93
Cc1[nH]c(C)c(-c2ccc(OCc3ccc(F)cc3)cc2)c(=O)c1Cl,HEK293,,,> 10
O=C1NCCc2[nH]c(-c3ccncc3)cc21,SK-MEL-28,,,9.6
Cc1cc(=O)c(-c2ccc(Oc3cccc(Cl)c3)cc2)c(C)[nH]1,HEK293,,,> 10
C=CC(=O)Nc1cc(Nc2nc(N3CCc4sccc4C3)c3cccnc3n2)c(OC)cc1N1CCN(C(C)=O)CC1,NCI-H1975,MTT,,0.694
